The test system of assay [1] is GLP. The following applies: cited from earlier work.
The subject of assay [2] is 29 PKMTs, PRMTs, DNMTs, and RNMTs. Briefly: Selectivity assays against a methyltransferase panel. In kind it is biochemical. In outline: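 Quenched with 7.5 M guanidine HCl, diluted in 20 mM Tris pH 8.0, FlashPlate counted after 1 h. DOT1L, ASH1L, DNMT3A/3L, DNMT3B/3L: 1 h RT, TCA filter capture, washes, scintillation count. No-compound = 100%, no-enzyme = 0%.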
In assay [3] the target is T1, G9a (Homo sapiens, UniProt Q96KQ7).
T1 sequence (Q96KQ7 1-1210): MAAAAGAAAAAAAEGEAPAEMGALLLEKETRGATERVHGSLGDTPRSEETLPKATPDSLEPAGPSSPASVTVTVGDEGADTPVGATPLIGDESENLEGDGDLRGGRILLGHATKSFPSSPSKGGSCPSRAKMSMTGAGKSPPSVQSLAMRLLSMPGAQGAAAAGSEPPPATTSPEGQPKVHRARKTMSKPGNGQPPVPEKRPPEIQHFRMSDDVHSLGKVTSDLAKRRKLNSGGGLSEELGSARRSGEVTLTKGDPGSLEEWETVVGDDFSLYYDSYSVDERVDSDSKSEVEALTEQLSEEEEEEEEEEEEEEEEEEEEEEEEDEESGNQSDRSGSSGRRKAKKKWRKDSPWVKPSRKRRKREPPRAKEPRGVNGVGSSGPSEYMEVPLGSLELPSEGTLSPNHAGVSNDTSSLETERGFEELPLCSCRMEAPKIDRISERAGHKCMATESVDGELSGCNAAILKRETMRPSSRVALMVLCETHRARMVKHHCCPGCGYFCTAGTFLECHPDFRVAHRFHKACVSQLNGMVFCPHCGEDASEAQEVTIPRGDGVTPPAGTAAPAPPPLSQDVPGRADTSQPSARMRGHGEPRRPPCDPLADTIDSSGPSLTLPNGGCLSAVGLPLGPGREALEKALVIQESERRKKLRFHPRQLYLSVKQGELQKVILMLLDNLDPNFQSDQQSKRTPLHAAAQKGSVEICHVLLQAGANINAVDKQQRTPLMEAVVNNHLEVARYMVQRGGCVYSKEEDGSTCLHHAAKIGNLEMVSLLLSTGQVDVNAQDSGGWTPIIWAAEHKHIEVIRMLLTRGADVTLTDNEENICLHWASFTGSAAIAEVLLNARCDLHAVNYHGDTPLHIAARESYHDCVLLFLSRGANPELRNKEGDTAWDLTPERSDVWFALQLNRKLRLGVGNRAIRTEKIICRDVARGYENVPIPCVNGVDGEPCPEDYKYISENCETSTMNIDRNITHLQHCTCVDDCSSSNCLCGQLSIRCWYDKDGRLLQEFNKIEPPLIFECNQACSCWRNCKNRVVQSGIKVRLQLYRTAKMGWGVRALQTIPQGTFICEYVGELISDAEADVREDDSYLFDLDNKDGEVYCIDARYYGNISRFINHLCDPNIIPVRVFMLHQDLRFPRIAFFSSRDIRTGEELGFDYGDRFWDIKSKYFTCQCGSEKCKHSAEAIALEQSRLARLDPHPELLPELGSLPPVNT
Briefly: G9a scintillation proximity methyltransferase assay. The following applies: ratio of IC50 versus compound 14. In kind it is biochemical. On the technique in general: SPA uses beads or plates that emit light when radiolabelled molecules are held near them.

As to `COc1cc2nc(N3CCCN(C)CC3)nc(NC3CCN(Cc4ccccc4)CC3)c2cc1OC` [Compound 1], in assay [1], the “selectivity for GLP over G9a” value is given as 3–5 fold.

As to `COc1cc2nc(N3CCOCC3)nc(NC3CCN(C)CC3)c2cc1OC` [Compound 4, 6,7-Dimethoxy-N-(1-methylpiperidin-4-yl)-2-morpholinoquinazolin-4-amine], the “inhibition of 29 methyltransferases” value in assay [2] (compound at 10 μM) is listed as “did not inhibit”.

With `COc1cc2nc(N3CCCN(C)CC3)nc(NC3CCN(C)CC3)c2cc1OC` [Compound 15, 6,7-Dimethoxy-2-(4-methyl-1,4-diazepan-1-yl)-N-(1-methylpiperidin-4-yl)quinazolin-4-amine], in assay [3], the “potency increase for G9a compared with 14” value amounted to 21 fold.

As to `CCCCCCNc1nc(NC2CCN(C)CC2)c2cc(OC)c(OC)cc2n1` [Compound 18, N^2-Hexyl-6,7-dimethoxy-N^4-(1-methylpiperidin-4-yl)quinazoline-2,4-diamine], in assay [2] (compound at 1 μM), the “inhibition of 29 methyltransferases” value is reported as “did not inhibit”.

The record behind these values is paper PMC5352984 (Journal of medicinal chemistry, 2017).
